Active and inactive are the calls of the source. The calls are words filed in the database; no cut-off is given here.
How the values were obtained:
Canis familiaris [1] = assay: Antiarrhythmic potential in conscious dogs; inactive.; assay type: functional, organism-based; conditions: Canis lupus familiaris; Heart
In short: (§1)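 Mongrel dogs with experimental myocardial infarction, conscious, with ventricular tachycardia or runs of VT. Dosed 50 mg/kg orally as solution in distilled water or acacia gum during the acute phase (16–36 h). Positive response means ≥60% suppression of ventricular arrhythmias or induction of sinus rhythm. The duration of effect was recorded in min.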

Canis familiaris [2] = assay: (§2) Intracardiac conduction in anesthetized dogs, measured as HV; HV being the conduction time in specific intraventricular tissue; assay type: functional, Canis lupus familiaris, Cardiac ventricle
In short: (§3)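 Mongrel dogs under sodium pentobarbital anesthesia. His bundle electrogram recorded via left heart catheterization. His potentials recorded before dosing and 5 and 15 min after each intravenous dose, at different pacing rates. SH (stimulus to His deflection) and HV intervals measured.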

Canis familiaris [3] = assay: Intracardiac conduction in anesthetized dogs, measured as SH; SH being the atrial His bundle conduction time; Value ranges from +0 to +10; assay type: functional, Canis lupus familiaris, Atrioventricular bundle; in short: as §3
Canis familiaris [4] = assay: Antiarrhythmic potential in conscious dogs; assay type: functional, Canis lupus familiaris, Heart; in short: as §1
Canis familiaris [5] = assay: Intracardiac conduction in anesthetized dogs, measured as SH; SH being the atrial His bundle conduction time; assay type: functional, Canis lupus familiaris, Atrioventricular bundle; in short: as §3
Canis familiaris [6] = assay: as §2; assay type: functional, Canis lupus familiaris, Cardiac ventricle; design: concentration or dose not given beside the values; in short: as §3
Canis familiaris [7] = assay: Antiarrhythmic potential in conscious dogs; the value ranges from +8 to +-240; assay type: functional, Canis lupus familiaris, Heart; in short: as §1
Canis familiaris [8] = assay: Antiarrhythmic potential in conscious dogs; value ranges from +45 to +360; assay type: functional, Canis lupus familiaris, Heart; in short: as §1
Canis familiaris [9] = assay: Intracardiac conduction in anesthetized dogs, measured as HV; HV being the conduction time in specific intraventricular tissue; value ranges from +45 to +100; assay type: functional, Canis lupus familiaris, Cardiac ventricle; in short: as §3
Canis familiaris [10] = assay: Intracardiac conduction in anesthetized dogs, measured as SH; SH being the atrial His bundle conduction time; value ranges from +40 to +100; assay type: functional, Canis lupus familiaris, Atrioventricular bundle; in short: as §3
Canis familiaris [11] = assay: Antiarrhythmic potential in conscious dogs; the value ranges from +30 to +60; assay type: functional, Canis lupus familiaris, Heart
Canis familiaris [12] = assay: Intracardiac conduction in anesthetized dogs, measured as HV; HV being the conduction time in specific intraventricular tissue; value ranges from 35-80; assay type: functional, Canis lupus familiaris, Cardiac ventricle; in short: as §3
Canis familiaris [13] = assay: Intracardiac conduction in anesthetized dogs, measured as SH; SH being the atrial His bundle conduction time; value ranges from +50 to +85; assay type: functional, Canis lupus familiaris, Atrioventricular bundle; in short: as §3
Canis familiaris [14] = assay: Antiarrhythmic potential in conscious dogs; Inactive.; assay type: functional, organism-based; conditions: Canis lupus familiaris; Heart; in short: as §1
Canis familiaris [15] = assay: Antiarrhythmic potential in conscious dogs;Value ranges from +27 to +280; assay type: functional, Canis lupus familiaris, Heart; in short: as §1
Canis familiaris [16] = assay: Intracardiac conduction in anesthetized dogs, measured as HV; HV being the conduction time in specific intraventricular tissue; Value ranges from 20-33; assay type: functional, Canis lupus familiaris, Cardiac ventricle; in short: as §3
Canis familiaris [17] = assay: Intracardiac conduction in anesthetized dogs, measured as SH; SH being the atrial His bundle conduction time; Value ranges from +20 to +70; assay type: functional, Canis lupus familiaris, Atrioventricular bundle; in short: as §3
Canis familiaris [18] = assay: Antiarrhythmic potential in conscious dogs was calculated and found that after 60 minutes the dogs died.; assay type: functional, Canis lupus familiaris, Heart
Canis familiaris [19] = assay: Antiarrhythmic potential in conscious dogs; value ranges from +165 to +405; assay type: functional, Canis lupus familiaris, Heart; in short: as §1
Canis familiaris [20] = assay: Intracardiac conduction in anesthetized dogs, measured as SH; SH being the atrial His bundle conduction time; value ranges from +25 to +30; assay type: functional, Canis lupus familiaris, Atrioventricular bundle; in short: as §3
Canis familiaris [21] = assay: Intracardiac conduction in anesthetized dogs, measured as HV; HV being the conduction time in specific intraventricular tissue; value ranges from +0 to +30; assay type: functional, Canis lupus familiaris, Cardiac ventricle; in short: as §3
Canis familiaris [22] = assay: Intracardiac conduction in anesthetized dogs, measured as SH; SH being the atrial His bundle conduction time; value ranges from +70 to +120; assay type: functional, Canis lupus familiaris, Atrioventricular bundle; in short: as §3
Canis familiaris [23] = assay: Intracardiac conduction in anesthetized dogs, measured as HV; HV being the conduction time in specific intraventricular tissue; value ranges from +100 to +210; assay type: functional, Canis lupus familiaris, Cardiac ventricle; in short: as §3
Canis familiaris [24] = assay: Antiarrhythmic potential in conscious dogs; value ranges from +120 to +380; assay type: functional, Canis lupus familiaris, Heart; in short: as §1
Canis familiaris [25] = assay: Intracardiac conduction in anesthetized dogs, measured as HV; HV being the conduction time in specific intraventricular tissue value ranges from +20 to +30; assay type: functional, Canis lupus familiaris, Cardiac ventricle; in short: as §3
Canis familiaris [26] = assay: Intracardiac conduction in anesthetized dogs, measured as SH; SH being the atrial His bundle conduction time value ranges from +15 to +35; assay type: functional, Canis lupus familiaris, Atrioventricular bundle; in short: as §3
Canis familiaris [27] = assay: Antiarrhythmic potential in conscious dogs; was tested and found that after 90 min the dogs died.; assay type: functional, Canis lupus familiaris, Heart
Canis familiaris [28] = assay: Intracardiac conduction in anesthetized dogs, measured as HV; HV being the conduction time in specific intraventricular tissue; value ranges from + 60 to+135; assay type: functional, Canis lupus familiaris, Cardiac ventricle; in short: as §3
Canis familiaris [29] = assay: Intracardiac conduction in anesthetized dogs, measured as SH; SH being the atrial His bundle conduction time; Value ranges from +8 to +100; assay type: functional, Canis lupus familiaris, Atrioventricular bundle; in short: as §3
Canis familiaris [30] = assay: Antiarrhythmic potential in conscious dogs; value ranges from +190 to +270; assay type: functional, Canis lupus familiaris, Heart; in short: as §1
Canis familiaris [31] = assay: Intracardiac conduction in anesthetized dogs, measured as HV; HV being the conduction time in specific intraventricular tissue; value ranges from +2 to +-50; assay type: functional, Canis lupus familiaris, Cardiac ventricle; in short: as §3
Canis familiaris [32] = assay: Intracardiac conduction in anesthetized dogs, measured as SH; SH being the atrial His bundle conduction time; value ranges from +10 to +50; assay type: functional, Canis lupus familiaris, Atrioventricular bundle; in short: as §3
Canis familiaris [33] = assay: Antiarrhythmic potential in conscious dogs; value ranges from +155 to +300; assay type: functional, Canis lupus familiaris, Heart; in short: as §1
Canis familiaris [34] = assay: Antiarrhythmic potential in conscious dogs; value ranges from +20 to +270; assay type: functional, Canis lupus familiaris, Heart; in short: as §1
Canis familiaris [35] = assay: Intracardiac conduction in anesthetized dogs, measured as HV; HV being the conduction time in specific intraventricular tissue; value ranges from +25 to +30; assay type: functional, Canis lupus familiaris, Cardiac ventricle; in short: as §3
Canis familiaris [36] = assay: Intracardiac conduction in anesthetized dogs, measured as SH; SH being the atrial His bundle conduction time; value ranges from +15 to +20; assay type: functional, Canis lupus familiaris, Atrioventricular bundle; in short: as §3
Canis familiaris [37] = assay: Antiarrhythmic potential in conscious dogs; value ranges from 210-270; assay type: functional, Canis lupus familiaris, Heart; in short: as §1
Canis familiaris [38] = assay: Intracardiac conduction in anesthetized dogs, measured as SH; SH being the atrial His bundle conduction time; value ranges from +30 to +-55; assay type: functional, Canis lupus familiaris, Atrioventricular bundle; in short: as §3
Canis familiaris [39] = assay: Intracardiac conduction in anesthetized dogs, measured as SH; SH being the atrial His bundle conduction time; value ranges from +4 to +-85; assay type: functional, Canis lupus familiaris, Atrioventricular bundle; in short: as §3
Canis familiaris [40] = assay: Antiarrhythmic potential in conscious dogs; value ranges from +50 to +60; assay type: functional, Canis lupus familiaris, Heart; in short: as §1
Canis familiaris [41] = assay: Antiarrhythmic potential in conscious dogs; value ranges from +80 to +360; assay type: functional, Canis lupus familiaris, Heart; in short: as §1

## CC(C)CC(CCN1CCOCC1)(C(N)=O)c1ccccn1 (stereo unspecified)
Canis familiaris [1]
  Actual duraction: inactive
Canis familiaris [2]
  Variation/Control: 0%
Canis familiaris [3]
  Variation/Control: 10%

## CCCC(CCN(C(C)C)C(C)C)(C(N)=O)c1ccccn1 (stereo unspecified)
Canis familiaris [4]
  Actual duraction: 35 min
Canis familiaris [2]
  Variation/Control: 0%
Canis familiaris [5]
  Variation/Control: 15%

## CCN(CC)CCC(CC(C)C)(C(N)=O)c1ccccn1 (stereo unspecified)
Canis familiaris [1]
  Actual duraction: inactive
Canis familiaris [5]
  Variation/Control: 15%
Canis familiaris [6]
  Variation/Control: 0%

## CC(C)CC(CCN(C(C)C)C(C)C)(C(N)=O)c1ccncc1 (stereo unspecified)
Canis familiaris [7]
  Actual duraction: 240 min
Canis familiaris [5]
  Variation/Control: 110%
Canis familiaris [6]
  Variation/Control: 45%

## CC(C)N(CCC(CC1CCCCC1)(C(N)=O)c1ccccn1)C(C)C (stereo unspecified)
Canis familiaris [8]
  Actual duraction: 360 min
Canis familiaris [9]
  Variation/Control: 100%
Canis familiaris [10]
  Variation/Control: 100%

## CC(C)N(CCC(C(N)=O)(c1ccccc1)c1ccccn1)C(C)C (stereo unspecified) [DISOPYRAMIDE]
Canis familiaris [11]
  Actual duraction: 60 min

## CC(C)N(CCC(Cc1ccccc1)(C(N)=O)c1ccccn1)C(C)C (stereo unspecified)
Canis familiaris [1]
  Actual duraction: inactive
Canis familiaris [12]
  Variation/Control: 80%
Canis familiaris [13]
  Variation/Control: 85%

## CCCN(CCC)CCC(CC(C)C)(C(N)=O)c1ccccn1 (stereo unspecified)
Canis familiaris [14]
  Actual duraction: inactive
Canis familiaris [5]
  Variation/Control: 20%
Canis familiaris [6]
  Variation/Control: 0%

## CCC(CC)C(CCN(C(C)C)C(C)C)(C(N)=O)c1ccccn1 (stereo unspecified)
Canis familiaris [15]
  Actual duraction: 280 min
Canis familiaris [16]
  Variation/Control: 33%
Canis familiaris [17]
  Variation/Control: 70%

## CC(C)CC(CCN(C1CCCCC1)C1CCCCC1)(C(N)=O)c1ccccn1 (stereo unspecified)
Canis familiaris [5]
  Variation/Control: 45%
Canis familiaris [6]
  Variation/Control: 75%
Canis familiaris [18]
  Actual duraction: 60 min

## CC(C)N(CCC(CC(C)(C)C)(C(N)=O)c1ccccn1)C(C)C (stereo unspecified)
Canis familiaris [19]
  Actual duraction: 405 min
Canis familiaris [20]
  Variation/Control: 30%
Canis familiaris [21]
  Variation/Control: 30%

## CCCCCC(CCN(C(C)C)C(C)C)(C(N)=O)c1ccccn1 (stereo unspecified)
Canis familiaris [4]
  Actual duraction: 180 min
Canis familiaris [22]
  Variation/Control: 120%
Canis familiaris [23]
  Variation/Control: 210%

## CC(C)CC(CCN(C(C)C)C(C)C)(C(N)=O)c1cccnc1 (stereo unspecified)
Canis familiaris [4]
  Actual duraction: 45 min
Canis familiaris [2]
  Variation/Control: 25%
Canis familiaris [5]
  Variation/Control: 20%

## CC(C)CC(CCN(C(C)C)C(C)C)(C(N)=O)c1ccccn1 (stereo unspecified) [PENTISOMIDE]
Canis familiaris [24]
  Actual duraction: 380 min
Canis familiaris [25]
  Variation/Control: 30%
Canis familiaris [26]
  Variation/Control: 35%

## CCC(C)N(CCC(CC(C)C)(C(N)=O)c1ccccn1)C(C)CC (stereo unspecified)
Canis familiaris [27]
  Actual duraction: 90 min
Canis familiaris [28]
  Variation/Control: 135%
Canis familiaris [29]
  Variation/Control: 100%

## CC(C)CC(CCCN(C(C)C)C(C)C)(C(N)=O)c1ccccn1 (stereo unspecified)
Canis familiaris [4]
  Actual duraction: 30 min
Canis familiaris [2]
  Variation/Control: 0%
Canis familiaris [5]
  Variation/Control: 15%

## CC(C)CCC(CCN(C(C)C)C(C)C)(C(N)=O)c1ccccn1 (stereo unspecified)
Canis familiaris [30]
  Actual duraction: 270 min
Canis familiaris [31]
  Variation/Control: 50%
Canis familiaris [32]
  Variation/Control: 50%

## CCC(CCN(C(C)C)C(C)C)(C(N)=O)c1ccccn1 (stereo unspecified)
Canis familiaris [33]
  Actual duraction: 300 min
Canis familiaris [5]
  Variation/Control: 20%
Canis familiaris [6]
  Variation/Control: 0%

## CC(C)CC(CCN1C(C)CCCC1C)(C(N)=O)c1ccccn1 (stereo unspecified)
Canis familiaris [34]
  Actual duraction: 270 min
Canis familiaris [35]
  Variation/Control: 30%
Canis familiaris [36]
  Variation/Control: 20%

## CCC(C)C(CCN(C(C)C)C(C)C)(C(N)=O)c1ccccn1 (stereo unspecified)
Canis familiaris [4]
  Actual duraction: 240 min
Canis familiaris [5]
  Variation/Control: 0%
Canis familiaris [6]
  Variation/Control: 30%

## CC(C)N(CCC(C(N)=O)(c1ccccn1)C1CCCCC1)C(C)C (stereo unspecified)
Canis familiaris [37]
  Actual duraction: 270 min
Canis familiaris [38]
  Variation/Control: 55%
Canis familiaris [6]
  Variation/Control: 40%

## CC(C)N(CCC(C(N)=O)c1ccccn1)C(C)C (stereo unspecified)
Canis familiaris [1]
  Actual duraction: inactive
Canis familiaris [5]
  Variation/Control: 0%
Canis familiaris [6]
  Variation/Control: 0%

## CC(C)CC(CCN(C(C)C)C1CCCCC1)(C(N)=O)c1ccccn1 (stereo unspecified)
Canis familiaris [4]
  Actual duraction: 300 min
Canis familiaris [39]
  Variation/Control: 85%
Canis familiaris [6]
  Variation/Control: 50%

## C=C[C@H]1CN2CC[C@H]1C[C@@H]2[C@@H](O)c1ccnc2ccc(OC)cc12 [QUINIDINE]
Canis familiaris [40]
  Actual duraction: 60 min

## CC(C)N(CCC(C(N)=O)(c1ccccn1)C(C)C)C(C)C (stereo unspecified)
Canis familiaris [41]
  Actual duraction: 360 min
Canis familiaris [5]
  Variation/Control: 10%
Canis familiaris [6]
  Variation/Control: 0%
